Measured values: ChEMBL document CHEMBL1147044, “Design of helical, oligomeric HIV-1 fusion inhibitor peptides with potent activity against enfuvirtide-resistant virus” (Proc Natl Acad Sci U S A, 2007)
In brackets after ≈: the same amount, converted by molar mass.

Tests used:
[1] = system: Human immunodeficiency virus 1; assay: Binding affinity to HIV1 gp41 heptad repeat 1 region assessed as thermal stability of HR1/HR2 peptide bundle complex at 1 uM in presence of 8M urea
[2] = system: Human immunodeficiency virus 1; assay: Antiviral activity against HIV1 098 isolate infected in human PBMCs by reverse transcriptase assay; assay type: functional, organism-based
Procedure, shortened: (§1)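 CD8-depleted activated PBMC targets infected at high MOI by spinoculation; infected cells incubated with uninfected targets at 2 × 10⁵ cells per well with serially diluted peptide for 9 days. Fresh compound added and samples taken every 2–3 days. Replication read by reverse transcriptase assay; IC50 from reduction in RT signal relative to infected untreated wells.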

[3] = system: Human immunodeficiency virus 1; assay: Antiviral activity against HIV1 098-T20 isolate infected in human PBMCs by reverse transcriptase assay; assay type: functional, organism-based
Procedure, shortened: as §1

[4] = system: Human immunodeficiency virus 1; assay: Antiviral activity against HIV1 098-T1249 isolate infected in human PBMCs by reverse transcriptase assay; assay type: functional, organism-based
Procedure, shortened: as §1

[5] = system: Human immunodeficiency virus 1; assay: Antiviral activity against HIV1 098-T651 isolate infected in human PBMCs by reverse transcriptase assay; assay type: functional, organism-based
Procedure, shortened: as §1

[6] = Half life in cynomolgus monkey at 1 to 2 mg/kg, iv; assay type: ADME, organism-based, Macaca fascicularis; parameters: dose 1-2 mg/kg, route intravenous; details: in vivo
Procedure, shortened: (§2)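 Male cynomolgus monkeys received a single i.v. dose of about 1–2 mg/kg in isotonic phosphate-mannitol vehicle, given as cassettes (typically n ≤ 8). Plasma was protein-precipitated with 0.5% formic acid in acetonitrile and peptide measured by reversed-phase HPLC. Parameters were fitted with mono- or biexponential models.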

[7] = Clearance in cynomolgus monkey at 1 to 2 mg/kg, iv; assay type: ADME, organism-based, Macaca fascicularis; parameters: dose 1-2 mg/kg, route intravenous; details: in vivo
Procedure, shortened: as §2

[8] = system: Human immunodeficiency virus 1; assay: Antiviral activity against HIV1 3B infected in human PBMCs by reverse transcriptase assay; assay type: functional, organism-based; details: Human immunodeficiency virus 1, 3B
Procedure, shortened: as §1

Compound	Tm [1] [°C]	IC50 [2] [µg/mL]	IC50 [3] [µg/mL]	IC50 [4] [µg/mL]	IC50 [5] [µg/mL]	half-life [6] [h]	clearance [7] [mL/min/kg]	IC50 [8] [µg/mL]
CC[C@H](C)[C@H](NC(=O)[C@H](CCC(N)=O)NC(=O)[C@H](C)NC(=O)[C@H](CCC(N)=O)NC(=O)[C@H](CCC(=O)O)NC(=O)[C@H](CC(C)C)NC(=O)[C@H](CC(C)C)NC(=O)[C@H](C)NC(=O)[C@@H](NC(=O)[C@@H](NC(=O)[C@H](CCCCN)NC(=O)[C@H](CCC(N)=O)NC(=O)[C@H](CCC(=O)O)NC(=O)[C@H](Cc1c[nH]c2ccccc12)NC(=O)[C@H](CCC(=O)O)NC(=O)[C@H](CCC(N)=O)NC(=O)[C@@H](N)Cc1c[nH]c2ccccc12)[C@@H](C)CC)[C@@H](C)O)C(=O)N[C@@H](CCC(N)=O)C(=O)N[C@@H](CCC(N)=O)C(=O)N[C@@H](CCC(=O)O)C(=O)N[C@@H](CCCCN)C(=O)N[C@@H](CC(N)=O)C(=O)N[C@@H](CCC(=O)O)C(=O)N[C@@H](Cc1ccc(O)cc1)C(=O)N[C@@H](CCC(=O)O)C(=O)N[C@@H](CC(C)C)C(=O)N[C@@H](CCC(N)=O)C(=O)N[C@@H](CCCCN)C(=O)N[C@@H](CC(C)C)C(=O)N[C@@H](CC(=O)O)C(=O)N[C@@H](CCCCN)C(=O)N[C@@H](Cc1c[nH]c2ccccc12)C(=O)N[C@@H](C)C(=O)N[C@@H](CO)C(=O)N[C@@H](CC(C)C)C(=O)N[C@@H](Cc1c[nH]c2ccccc12)C(=O)N[C@@H](CCC(=O)O)C(=O)N[C@@H](Cc1c[nH]c2ccccc12)C(=O)N[C@@H](Cc1ccccc1)C(=O)O	59	0.013 (≈ 2.6 nM)	0.022 (≈ 4.4 nM)	0.363 (≈ 72.7 nM)	8.14 (≈ 1630 nM)	5.9	0.167	0.003 (≈ 0.601 nM)
CC[C@H](C)[C@H](NC(=O)[C@H](CC(C)C)NC(=O)[C@H](CO)NC(=O)[C@H](Cc1cnc[nH]1)NC(=O)[C@H](NC(=O)[C@H](CC(C)C)NC(=O)[C@H](CO)NC(=O)[C@@H](NC(=O)[C@H](Cc1ccc(O)cc1)NC(=O)[C@H](CC(N)=O)NC(=O)[C@H](CC(N)=O)NC(=O)[C@@H](NC(=O)[C@H](CCC(=O)O)NC(=O)[C@H](CCCNC(=N)N)NC(=O)[C@H](CC(=O)O)NC(=O)[C@H](Cc1c[nH]c2ccccc12)NC(=O)[C@H](CCC(=O)O)NC(=O)[C@H](CCSC)NC(=O)[C@H](Cc1c[nH]c2ccccc12)NC(=O)[C@@H](NC(=O)[C@@H](N)CCSC)[C@@H](C)O)[C@@H](C)CC)[C@@H](C)O)[C@@H](C)CC)C(=O)N[C@@H](CCC(=O)O)C(=O)N[C@@H](CCC(=O)O)C(=O)N[C@@H](CO)C(=O)N[C@@H](CCC(N)=O)C(=O)N[C@@H](CC(N)=O)C(=O)N[C@@H](CCC(N)=O)C(=O)N[C@@H](CCC(N)=O)C(=O)N[C@@H](CCC(=O)O)C(=O)N[C@@H](CCCCN)C(=O)N[C@@H](CC(N)=O)C(=O)N[C@@H](CCC(=O)O)C(=O)N[C@@H](CCC(N)=O)C(=O)N[C@@H](CCC(=O)O)C(=O)N[C@@H](CC(C)C)C(=O)N[C@@H](CC(C)C)C(=O)O	68	0.033 (≈ 7.36 nM)	0.06 (≈ 13.4 nM)	0.151 (≈ 33.7 nM)	7.6 (≈ 1700 nM)	0.3	7.2	0.008 (≈ 1.79 nM)
CC[C@H](C)[C@H](NC(=O)[C@H](CC(C)C)NC(=O)[C@H](CO)NC(=O)[C@H](Cc1cnc[nH]1)NC(=O)[C@@H](NC(=O)[C@H](CC(C)C)NC(=O)[C@H](CO)NC(=O)[C@@H](NC(=O)[C@H](Cc1ccc(O)cc1)NC(=O)[C@H](CC(N)=O)NC(=O)[C@H](CC(N)=O)NC(=O)[C@@H](NC(=O)[C@H](CCC(=O)O)NC(=O)[C@H](CCCNC(=N)N)NC(=O)[C@H](CC(=O)O)NC(=O)[C@H](Cc1c[nH]c2ccccc12)NC(=O)[C@H](CCC(=O)O)NC(=O)[C@H](CCSC)NC(=O)[C@H](Cc1c[nH]c2ccccc12)NC(=O)[C@@H](NC(=O)[C@@H](N)CCSC)[C@@H](C)O)[C@@H](C)CC)[C@@H](C)O)[C@@H](C)CC)C(=O)N[C@@H](CCC(=O)O)C(=O)N[C@@H](CCC(=O)O)C(=O)N[C@@H](CO)C(=O)N[C@@H](CCC(N)=O)C(=O)N[C@@H](CC(N)=O)C(=O)N[C@@H](CCC(N)=O)C(=O)N[C@@H](CCC(N)=O)C(=O)N[C@@H](CCC(=O)O)C(=O)N[C@@H](CCCCN)C(=O)N[C@@H](CC(N)=O)C(=O)N[C@@H](CCC(=O)O)C(=O)N[C@@H](CCC(N)=O)C(=O)N[C@@H](CCC(=O)O)C(=O)N[C@@H](CC(C)C)C(=O)N[C@@H](CC(C)C)C(=O)N[C@@H](CCC(=O)O)C(=O)N[C@@H](CC(C)C)C(=O)O	74	0.032 (≈ 6.78 nM)	0.039 (≈ 8.26 nM)	0.137 (≈ 29 nM)	4.97 (≈ 1050 nM)	1.2	6.2	0.008 (≈ 1.69 nM)
CC[C@H](C)[C@H](NC(=O)[C@H](C)NC(=O)[C@H](CCCNC(=N)N)NC(=O)[C@H](CC(=O)O)NC(=O)[C@H](Cc1c[nH]c2ccccc12)NC(=O)[C@H](C)NC(=O)[C@H](CCC(=O)O)NC(=O)[C@H](Cc1c[nH]c2ccccc12)NC(=O)[C@@H](NC(=O)[C@@H](N)[C@@H](C)O)[C@@H](C)O)C(=O)N[C@@H](C)C(=O)N[C@@H](CCC(=O)O)C(=O)N[C@@H](Cc1ccc(O)cc1)C(=O)N[C@@H](C)C(=O)N[C@@H](C)C(=O)N[C@@H](CCCNC(=N)N)C(=O)N[C@H](C(=O)N[C@@H](CCC(=O)O)C(=O)N[C@@H](C)C(=O)N[C@@H](CC(C)C)C(=O)N[C@H](C(=O)N[C@@H](CCCNC(=N)N)C(=O)N[C@@H](C)C(=O)N[C@@H](C)C(=O)N[C@@H](CCC(N)=O)C(=O)N[C@@H](CCC(=O)O)C(=O)N[C@@H](CCC(N)=O)C(=O)N[C@@H](CCC(N)=O)C(=O)N[C@@H](CCC(=O)O)C(=O)N[C@@H](CCCCN)C(=O)N[C@@H](CC(N)=O)C(=O)N[C@@H](CCC(=O)O)C(=O)N[C@@H](C)C(=O)N[C@@H](C)C(=O)N[C@@H](CC(C)C)C(=O)N[C@@H](CCCNC(=N)N)C(=O)N[C@@H](CCC(=O)O)C(=O)N[C@@H](CC(C)C)C(=O)O)[C@@H](C)CC)[C@@H](C)CC	86	0.018 (≈ 4.08 nM)	0.025 (≈ 5.66 nM)	0.015 (≈ 3.4 nM)	0.021 (≈ 4.76 nM)	16.3	0.717	0.007 (≈ 1.59 nM)
H-TTWEAWDRAIAEYAARIEALIRAAQELQEKLEAALREL-OH	92	0.6	0.416	0.555	0.987	30.8	0.0333	0.172
H-TTWEAWDRAIAEYAARIEALIRAAQEQQEKLEAALREL-OH	86	0.045	0.028	0.025	0.044	17.9	0.15	0.012
H-TTWEAWDRAIAEYAARIEALIRALQELQEKLEAILREL-OH	–	> 20	> 20	> 20	> 20	35.4	0.05	3.16

Other lines, results leading:

Tm [1] [°C]	IC50 [2] [µg/mL]	IC50 [3] [µg/mL]	IC50 [4] [µg/mL]	IC50 [5] [µg/mL]	half-life [6] [h]	clearance [7] [mL/min/kg]	IC50 [8] [µg/mL]	Compound
84	–	–	–	–	–	–	–	CC[C@H](C)[C@H](NC(=O)[C@H](C)NC(=O)[C@H](CCCNC(=N)N)NC(=O)[C@H](CC(=O)O)NC(=O)[C@H](Cc1c[nH]c2ccccc12)NC(=O)[C@H](C)NC(=O)[C@H](CCC(=O)O)NC(=O)[C@H](Cc1c[nH]c2ccccc12)NC(=O)[C@@H](NC(=O)[C@@H](N)[C@@H](C)O)[C@@H](C)O)C(=O)N[C@@H](C)C(=O)N[C@@H](CCC(=O)O)C(=O)N[C@@H](Cc1ccc(O)cc1)C(=O)N[C@@H](C)C(=O)N[C@@H](C)C(=O)N[C@@H](CCCNC(=N)N)C(=O)N[C@H](C(=O)N[C@@H](CCC(=O)O)C(=O)N[C@@H](C)C(=O)N[C@@H](CC(C)C)C(=O)N[C@H](C(=O)N[C@@H](CCCNC(=N)N)C(=O)N[C@@H](C)C(=O)N[C@@H](CC(C)C)C(=O)N[C@@H](CCC(N)=O)C(=O)N[C@@H](CCC(=O)O)C(=O)N[C@@H](CC(C)C)C(=O)N[C@@H](CCC(N)=O)C(=O)N[C@@H](CCC(=O)O)C(=O)N[C@@H](CCCCN)C(=O)N[C@@H](CC(N)=O)C(=O)N[C@@H](CCC(N)=O)C(=O)N[C@@H](C)C(=O)N[C@H](C(=O)N[C@@H](CC(C)C)C(=O)N[C@@H](CCCNC(=N)N)C(=O)N[C@@H](CCC(=O)O)C(=O)N[C@@H](CC(C)C)C(=O)O)[C@@H](C)CC)[C@@H](C)CC)[C@@H](C)CC
–	0.026	0.033	0.014	0.021	5.1	0.533	0.007	H-MTWEAWDRAIAEYAARIEALIRAAQEQQEKNEAALREL-OH
–	0.079	0.079	0.12	0.25	–	–	0.061	H-MTWMAWDRAIANYAALIHALIEAAQNQQEKNEAALLEL-OH
89	0.021	0.035	0.03	0.02	7.6	0.433	0.007	H-TTWEAWDRAIAEYAARIEALIRAAQELQEKNEAALREL-OH
–	0.021	0.034	0.024	0.039	3.4	1.1	0.007	H-TTWEAWDRAIAEYAARIEALIRAAQEQQEKNEAILREL-OH
–	0.118	0.154	0.192	> 20	9.6	0.15	0.065	H-TTWEAWDRAIAEYAARIEALIRALQELQEKNEAILREL-OH
–	0.035	0.028	0.035	0.05	15.2	0.167	0.011	H-TTWEAWDRAIAEYAARIEALIRALQEQQEKNEAALREL-OH
80	0.021	0.056	0.037	0.167	–	–	0.012	H-TTWEEWDREINEYTSRIESLIRESQEQQEKNEQELREL-OH
